For data set [1], the species on record is Homo sapiens. Description: Selectivity index, ratio of IC50 for recombinant human full length C-terminal His/FLAG-tagged HDAC1 expressed in baculovirus infected Sf9 insect cells using fluorogenic HDAC as substrate measured after 30 mins by fluorescence based analysis to IC50 for recombinant human full length C-terminal […] expressed in baculovirus infected Sf9 insect cells using fluorogenic HDAC as substrate measured after 30 mins by fluorescence based analysis.

For another data set, the target named is Histone deacetylase 1 (Homo sapiens, UniProt Q13547). Description: Inhibition of recombinant full length C-terminal His/FLAG tagged human HDAC1 (1 to 482 residues) expressed in baculovirus infected sf9 insect cells using p53 (379 to 382 residues) derived fluorogenic peptide RHKKAc as substrate preincubated for 5 to 10 mins followed by substrate addition and further incubated for 2 hrs by fluorescence assay.

Data set [2] is filed under the species Homo sapiens. Put plainly: Selectivity index, ratio of IC50 for recombinant full length C-terminal His/FLAG tagged human HDAC1 (1 to 482 residues) expressed in baculovirus infected sf9 insect cells using p53 (379 to 382 residues) derived fluorogenic peptide RHKKAc as substrate preincubated for 5 to 10 mins followed by ….
For data set [3], the target named is T1, Protein deacetylase HDAC6 (Homo sapiens, UniProt Q9UBN7).
T1 sequence (Q9UBN7 whole entry): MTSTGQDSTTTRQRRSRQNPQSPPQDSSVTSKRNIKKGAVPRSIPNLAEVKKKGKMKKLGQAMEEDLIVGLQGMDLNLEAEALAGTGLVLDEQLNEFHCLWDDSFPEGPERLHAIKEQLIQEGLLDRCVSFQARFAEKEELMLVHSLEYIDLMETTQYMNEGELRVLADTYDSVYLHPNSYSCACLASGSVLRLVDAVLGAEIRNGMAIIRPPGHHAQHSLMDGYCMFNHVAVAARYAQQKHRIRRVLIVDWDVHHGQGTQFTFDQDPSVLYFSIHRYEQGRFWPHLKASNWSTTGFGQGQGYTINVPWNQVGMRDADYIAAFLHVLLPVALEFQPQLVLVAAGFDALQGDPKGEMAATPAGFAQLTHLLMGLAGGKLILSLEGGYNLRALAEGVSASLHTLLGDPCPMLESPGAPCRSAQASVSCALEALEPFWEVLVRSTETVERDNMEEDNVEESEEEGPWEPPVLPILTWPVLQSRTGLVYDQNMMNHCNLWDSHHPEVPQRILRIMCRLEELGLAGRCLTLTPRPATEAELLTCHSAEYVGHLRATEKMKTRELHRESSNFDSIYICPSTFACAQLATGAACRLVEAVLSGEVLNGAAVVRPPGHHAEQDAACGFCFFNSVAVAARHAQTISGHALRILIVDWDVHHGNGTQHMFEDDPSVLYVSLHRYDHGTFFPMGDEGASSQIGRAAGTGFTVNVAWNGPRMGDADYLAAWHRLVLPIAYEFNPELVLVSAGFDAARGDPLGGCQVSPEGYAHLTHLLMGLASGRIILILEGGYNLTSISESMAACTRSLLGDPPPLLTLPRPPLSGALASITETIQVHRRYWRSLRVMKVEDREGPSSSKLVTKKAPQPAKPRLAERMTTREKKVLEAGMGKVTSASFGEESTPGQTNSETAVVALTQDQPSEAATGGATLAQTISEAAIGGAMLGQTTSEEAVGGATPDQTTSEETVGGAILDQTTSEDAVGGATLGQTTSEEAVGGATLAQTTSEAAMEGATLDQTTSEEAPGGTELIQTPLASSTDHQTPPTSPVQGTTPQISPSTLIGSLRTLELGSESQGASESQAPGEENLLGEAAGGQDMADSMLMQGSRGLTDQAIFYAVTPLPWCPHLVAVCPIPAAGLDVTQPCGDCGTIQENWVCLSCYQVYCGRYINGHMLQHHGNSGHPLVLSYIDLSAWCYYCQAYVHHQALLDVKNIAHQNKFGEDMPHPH
Put plainly: Inhibition of recombinant N-terminal GST-tagged human HDAC6 (1 to 1215 residues) expressed in baculovirus infected sf9 insect cells using p53 (379 to 382 residues) derived fluorogenic peptide RHKKAc as substrate preincubated for 5 to 10 mins followed by substrate addition and further incubated for 2 hrs by fluorescence assay.

For data set [4], the species on record is Homo sapiens. Description: Selectivity index, ratio of IC50 for recombinant full length human HDAC1 expressed in Escherichia coli cells using Fluor de Lys as substrate preincubated for 15 mins followed by substrate addition for 60 mins by fluorescence assay to IC50 for recombinant full length human HDAC6 expressed in baculovirus infected sf9 insect cells using Fluor de Lys as substrate preincubated for 15 mins followed by substrate addition for 60 mins by fluorescence assay.

For a further data set, the system named is 5637. Put plainly: Induction of cell death in human 5637 cells at 0.1 to 25 uM. It is filed as cell-based. Particulars: human, 5637, 25 µM.
Data set [5] is described as follows: Induction of cell death in mouse SM1 cells at 0.1 to 25 uM. It is filed as cell-based.
For another data set, the system named is PC-3. Put plainly: Induction of cell death in human PC3 cells at 0.1 to 25 uM. It is filed as cell-based. The conditions noted are these: pc-3, 25 µM.
A short description of data set [6]: Cytotoxicity against mouse SM1 cells at 0.1 to 25 uM by ApoTox-Glo triplex assay. It is filed as cell-based. The essentials:
(§1)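 SM1 cells treated with HDAC inhibitors, with pan-HDACi and assay controls on every plate. ApoTox-Glo triplex readout: viability fluorescence 400Ex/505Em, cytotoxicity fluorescence 485Ex/520Em, then caspase 3/7 reagent read by luminescence for apoptosis.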

Data set [7] concerns the target T2, Protein deacetylase HDAC6 (Mus musculus) (UniProt Q9Z2V5).
T2 sequence (whole entry): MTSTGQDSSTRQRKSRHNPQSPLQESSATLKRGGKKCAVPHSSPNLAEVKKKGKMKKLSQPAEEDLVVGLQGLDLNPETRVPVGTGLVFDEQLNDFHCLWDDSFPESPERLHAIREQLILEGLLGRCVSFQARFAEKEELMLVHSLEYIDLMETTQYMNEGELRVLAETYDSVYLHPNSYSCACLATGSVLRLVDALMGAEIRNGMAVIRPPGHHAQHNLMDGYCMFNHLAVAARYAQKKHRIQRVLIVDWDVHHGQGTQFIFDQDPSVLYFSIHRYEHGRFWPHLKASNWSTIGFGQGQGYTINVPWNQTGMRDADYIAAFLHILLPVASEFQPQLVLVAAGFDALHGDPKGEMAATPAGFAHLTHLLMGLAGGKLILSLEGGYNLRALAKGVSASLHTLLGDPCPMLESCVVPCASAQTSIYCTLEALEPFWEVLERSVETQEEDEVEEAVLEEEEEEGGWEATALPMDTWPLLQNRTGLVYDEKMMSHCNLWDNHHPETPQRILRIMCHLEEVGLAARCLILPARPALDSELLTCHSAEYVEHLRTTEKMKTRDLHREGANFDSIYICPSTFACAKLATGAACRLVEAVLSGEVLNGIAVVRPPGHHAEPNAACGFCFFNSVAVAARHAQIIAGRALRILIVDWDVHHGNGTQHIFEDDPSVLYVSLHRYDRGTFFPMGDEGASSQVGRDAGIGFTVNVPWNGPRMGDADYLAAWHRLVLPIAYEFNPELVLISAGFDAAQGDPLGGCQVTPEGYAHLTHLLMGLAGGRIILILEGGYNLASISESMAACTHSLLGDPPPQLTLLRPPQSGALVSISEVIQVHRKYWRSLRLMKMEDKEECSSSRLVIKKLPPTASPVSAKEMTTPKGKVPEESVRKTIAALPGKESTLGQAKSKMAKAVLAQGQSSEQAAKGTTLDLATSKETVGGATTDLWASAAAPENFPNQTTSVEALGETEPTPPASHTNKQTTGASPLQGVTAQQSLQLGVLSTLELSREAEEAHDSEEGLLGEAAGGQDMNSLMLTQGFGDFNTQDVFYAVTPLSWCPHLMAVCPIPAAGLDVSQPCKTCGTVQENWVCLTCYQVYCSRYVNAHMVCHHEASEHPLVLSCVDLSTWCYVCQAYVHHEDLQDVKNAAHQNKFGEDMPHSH
Description: Inhibition of HDAC6 in mouse SM1 cells assessed as increase in acetylated alpha-tubulin level at 5 to 10 uM after 24 hrs by Western blot analysis. It is filed as cell-based. On the technique in general: In western blotting, separated proteins are transferred to a membrane and probed.

Data set [8] is described as follows: Induction of apoptosis in mouse SM1 cells at 0.1 to 25 uM by caspase3/7 reagent based luminescence assay. It is filed as cell-based. The essentials:
as §1

The next data set concerns T-24. Put plainly: Induction of cell death in human T24 cells at 0.1 to 25 uM. It is filed as cell-based. Particulars: t-24, 25 µM.
A short description of data set [9]: Effect on cell viability in mouse SM1 cells up to 10 uM by ApoTox-Glo triplex assay. It is filed as cell-based. The essentials: as §1
Data set [10] has as its target T1, Protein deacetylase HDAC6. Description: Inhibition of recombinant N-terminal GST-tagged human HDAC6 (1 to 1215 residues) expressed in baculovirus infected sf9 insect cells using RHK-K(Ac)-AMC as substrate after 90 mins by fluorescence assay.
The species named for data set [11] is Homo sapiens. Put plainly: Selectivity index, ratio of IC50 for recombinant full length C-terminal His/FLAG tagged human HDAC1 (1 to 482 residues) expressed in baculovirus infected sf21 insect cells using RHK-K(Ac)-AMC as substrate after 60 mins by fluorescence assay to IC50 for recombinant N-terminal GST-tagged human HDAC6 (1 to 1215 residues) expressed in baculovirus infected sf9 insect cells using RHK-K(Ac)-AMC as substrate after 90 mins by fluorescence assay.

The values that follow come from ChEMBL document CHEMBL4354804, “Discovery of a New Isoxazole-3-hydroxamate-Based Histone Deacetylase 6 Inhibitor SS-208 with Antitumor Activity in Syngeneic Melanoma Mouse Models” (J Med Chem, 2019).

SMILES strings stand for the structures. Active and inactive are the calls of the source. The calls are words filed in the database; no cut-off is given here.

Chain of Histone deacetylase 1 (Q13547 whole entry, the tested form may be a part): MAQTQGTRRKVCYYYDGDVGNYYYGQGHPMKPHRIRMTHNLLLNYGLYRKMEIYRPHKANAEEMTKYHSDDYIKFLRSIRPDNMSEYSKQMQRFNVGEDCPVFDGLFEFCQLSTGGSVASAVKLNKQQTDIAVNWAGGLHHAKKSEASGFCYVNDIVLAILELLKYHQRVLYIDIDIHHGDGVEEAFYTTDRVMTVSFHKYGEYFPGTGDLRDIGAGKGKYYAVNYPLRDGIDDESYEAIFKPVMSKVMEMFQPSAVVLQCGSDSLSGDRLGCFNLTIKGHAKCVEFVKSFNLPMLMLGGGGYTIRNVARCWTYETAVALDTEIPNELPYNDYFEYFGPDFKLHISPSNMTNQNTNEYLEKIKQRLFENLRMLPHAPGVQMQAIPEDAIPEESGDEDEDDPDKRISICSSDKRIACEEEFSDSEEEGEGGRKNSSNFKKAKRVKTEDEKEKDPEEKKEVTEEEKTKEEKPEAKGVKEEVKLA

Turning to `O=C(NO)c1ccc(CN(CCO)C(=O)Cc2ccccc2)cc1`, the Ratio IC50 in the data set filed under Homo sapiens [1] turned out to be 36.

Take `O=C(NO)c1cc(CCCCc2ccc(Cl)c(Cl)c2)on1`: the IC50 – broadly, the midpoint of a concentration-inhibition curve – on Histone deacetylase 1 is more than 30000 nM.

For `CC(C)(C)OC(=O)Nc1ccc(-c2cc(C(=O)NCc3ccc(C(=O)NO)cc3)no2)cc1`, the Ratio IC50 in the data set listed under Homo sapiens [2] came out at 1320.

With `O=C(NO)c1cc(CCCCN2c3ccc(Cl)cc3CCc3cc(Cl)ccc32)on1`, the IC50 on Histone deacetylase 1 was more than 30000 nM. In addition, the Ratio IC50 in the data set listed under Homo sapiens [2] is more than 22.

For the molecule `O=C(NO)c1cc(CCCOc2ccc(Cl)c(Cl)c2)on1`, the IC50 at Histone deacetylase 1 is more than 30000 nM; in data set [3], 200 nM. Also, the Ratio IC50 in the data set listed under Homo sapiens [2] is more than 152.

Consider `O=C(NO)c1ccc(Cn2c3c(c4ccccc42)S(=O)(=O)CC3)cc1`, for which the Ratio IC50 in the data set filed under Homo sapiens [4] was determined as 1460.

For `O=C(NO)c1cc(CCCCn2ccc3cc(Cl)c(Cl)cc32)on1`, the IC50 on Histone deacetylase 1 is more than 30000 nM; in data set [3], 4360 nM. Also, the Ratio IC50 in the data set listed under Homo sapiens [2] was more than 7.

Take `CCCCN(Cc1ccc(C(=O)NO)cc1)C(=O)Nc1ccccc1` [NEXTURASTAT A]: the Activity entry (in the data set on 5637; in [5]; in the data set on PC-3; in data set [6]; in data set [8]; with T-24) was “Non-Toxic” in each case. Moreover, the Activity result in data set [9] is given as “Non-Toxic”. In data set [7], the inhibition result is “Active”.

Consider `CC1(C)CCN(CCCCc2cc(C(=O)NO)no2)c2ccc(Cl)cc21`, for which the IC50 at Histone deacetylase 1 was more than 30000 nM; in data set [3], 1990 nM. In addition, in the data set listed under Homo sapiens [2], the Ratio IC50 was more than 15.

`Cc1nc2ccccc2n1Cc1ccc(C(=O)NO)cc1F`: the IC50 in [10] is 0.81 nM. Further, the Ratio IC50 in the data set filed under Homo sapiens [11] worked out at 11100.

Consider `O=C(NO)c1cc(CCCCN2CCCc3cc(Cl)ccc32)on1`, for which the half-inhibitory concentration (IC50) at Histone deacetylase 1 stood at 11200 nM; in data set [3] it was 690 nM. Besides, the Ratio IC50 in the data set listed under Homo sapiens [2] is 16.

As to `O=C(NCCc1cc(C(=O)NO)no1)c1ccccc1`, the half-inhibitory concentration (IC50) is more than 30000 nM on Histone deacetylase 1 and 190 nM in data set [3]. Besides, in the data set listed under Homo sapiens [2], the Ratio IC50 is more than 155.

`CN1CCc2c(c3ccccc3n2Cc2ccc(C(=O)NO)cc2)C1` [TUBASTATIN A]: the Activity result (in the data set with 5637; in [5]; with PC-3; in data set [6]; in [8]; in the data set on T-24) was “Non-Toxic” throughout. Moreover, in data set [9], the Activity result is given as “Non-Toxic”.

With `O=C(CCc1cc(C(=O)NO)no1)Nc1nc(-c2ccccc2)cs1`, the Ratio IC50 in the data set filed under Homo sapiens [2] is 9.9.

In the case of `O=C(NCCc1cc(C(=O)NO)no1)c1ccc2ccccc2c1`, in the data set listed under Homo sapiens [2], the Ratio IC50 came out at 294. The IC50 in data set [3] is 10 nM.

With `O=C(NCCc1cc(C(=O)NO)no1)c1cccc(-c2ccccc2)c1`, the Ratio IC50 in the data set filed under Homo sapiens [2] was determined as 85.

Take `CC(C)(C)OC(=O)Nc1ccc(-c2cc(C(=O)NCCCCCCC(=O)NO)no2)cc1`: the IC50 at Histone deacetylase 1 is 3.2 nM.
